18 compounds from ChEMBL document CHEMBL2406994, “Novel triple reuptake inhibitors with low risk of CAD associated liabilities: design, synthesis and biological activities of 4-[(1S)-1-(3,4-dichlorophenyl)-2-methoxyethyl]piperidine and related compounds” (Bioorg Med Chem, 2013) can be followed below.

Data set [1] concerns Mus musculus. As to the kind of experiment: Antidepressant activity in orally dosed ICR mouse after 60 mins by tail suspension test. The data set is classed as functional. As to conditions: po, 1 h, read-out: MED. The essentials: (§1)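 Male 7-week-old ICR mice, n = 11/group. Drug or vehicle (distilled water) given orally at 10 mL/kg; test run 60 min later. Mice hung by the tail from a strain-gauge hook, and immobility scored from load variation over a 10 min test. Average immobility ratio (%) per group; significance by parametric Williams' test, P < .025.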

In another data set the target is hERG (KCNH2) (Homo sapiens, UniProt Q12809). As to the kind of experiment: Inhibition of human ERG channel at 10 uM by ionworks assay relative to control. The essentials:
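hERG current measured on IonWorks Quattro with test compound at 10 µM. Expressed as % inhibition.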

Another data set concerns the target CYP2D6 (Homo sapiens, UniProt P10635). As to the kind of experiment: Inhibition of CYP2D6 (unknown origin) assessed as 1'-hydroxybufuralol production at 10 uM after 20 mins by LC/MS/MS analysis relative to control. Type of data set: ADME. The settings on record: probe bufuralol (measured as 1'-hydroxybufuralol production). In outline: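 10 µmol/L bufuralol incubated with 2 nmol/L CYP2D6 from insect cells expressing the enzyme, with 10 µmol/L test compound, for 20 min at 37 °C. 1'-hydroxybufuralol quantified by LC/MS/MS. Expressed as % inhibition.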

Data set [2] deals with Sodium-dependent dopamine transporter (Homo sapiens, UniProt Q01959). As to the kind of experiment: Displacement of [3H]-dopamine from human DAT expressed in CHO cells by TopCounting analysis. Type of data set: cell-based. The essentials:
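CHO cells stably expressing human DAT, plated overnight at 3 × 10⁵ cells/mL in HEPES-buffered saline with 0.5% BSA. Compound added, then [³H]-dopamine (200 nM diluted stock) with cold dopamine. Uptake for 60 min, two PBS washes, scintillation counting. Activity relative to 100 µM nomifensine as 100%. IC50 and 95% CI from n = 2.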
A general note: Displacement assays read how much labelled ligand stays bound in the presence of the test substance.

Data set [3] deals with Sodium-dependent noradrenaline transporter (Homo sapiens, UniProt P23975). The experiment in a line: Displacement of [3H]-norepinephrine from human NET expressed in CHO cells by TopCounting analysis. The data set is classed as cell-based. In outline: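 CHO cells stably expressing human NET, plated overnight at 3 × 10⁵ cells/mL in HEPES-buffered saline with 0.5% BSA. Compound added, then [³H]-norepinephrine (200 nM diluted stock). Uptake stopped at 45 min with two PBS washes, then scintillation counting. IC50 and 95% CI from n = 2.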

In data set [4] the target is Sodium-dependent serotonin transporter (Homo sapiens, UniProt P31645). As to the kind of experiment: Displacement of [3H]-hydroxytryptamine from human SERT expressed in CHO cells by TopCounting analysis. Type of data set: cell-based. In outline: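 CHO cells stably expressing human SERT, plated overnight at 3 × 10⁵ cells/mL in HEPES-buffered saline with 0.5% BSA. Compound added, then [³H]-5-HT (200 nM diluted stock). Uptake stopped at 20 min with two PBS washes, then scintillation counting. Activity relative to 10 µM paroxetine.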

Data set [5] relates to Mus musculus. As to the kind of experiment: Antidepressant activity in ICR mouse assessed as DA level at 10 mg/kg, po after 120 mins by microdialysis relative to control. Type of data set: functional. The essentials: (§2)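 Male 6-week-old ICR mice; probe implanted stereotaxically into medial prefrontal cortex under pentobarbital, 1 day recovery. Perfusion with Ringer at 2 µL/min; after ≥120 min stabilisation, dialysate collected every 20 min. Baseline from mean of three stable samples. Drug in water given orally at 10 mL/kg; collection continued 120 min. 5-HT, NE and DA measured by HPLC with electrochemical detection.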

In data set [6] the test system is Mus musculus. As to the kind of experiment: Antidepressant activity in ICR mouse assessed as NE level at 10 mg/kg, po after 120 mins by microdialysis relative to control. The data set is classed as functional. The essentials: as §2
The test system of data set [7] is Mus musculus. As to the kind of experiment: Antidepressant activity in ICR mouse assessed as 5-HT level at 10 mg/kg, po after 120 mins by microdialysis relative to control. The data set is classed as functional. In outline:
as §2

The subject of data set [8] is Mus musculus. As to the kind of experiment: Ex vivo receptor occupancy of DAT in po dosed ICR mouse after 1 hr in presence of [3H]-WIN35428. Type of data set: functional, organism-based. In outline:
(§3)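 Oral dosing in mice; 1 h later, frontal cortex and striatum dissected. Unwashed homogenate incubated with [³H]-citalopram (25 nM, SERT), [³H]-nisoxetine (25 nM, NET) or [³H]-WIN35428 (50 nM, DAT). Occupancy taken as percent inhibition of specific binding.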

For data set [9], the system named is Mus musculus. The experiment in a line: Ex vivo receptor occupancy of NET in po dosed ICR mouse after 1 hr in presence of [3H]-nisoxetine. The data set is classed as functional, organism-based. In outline:
as §3

Data set [10] has as its system Mus musculus. As to the kind of experiment: Ex vivo receptor occupancy of SERT in po dosed ICR mouse after 1 hr in presence of [3H]-citalopram. Type of data set: functional, organism-based. The essentials: as §3
Data set [11] relates to Mus musculus. As to the kind of experiment: Antidepressant activity in ICR mouse assessed as reduction in immobility rate at 10 mg/kg, po after 60 mins by tail suspension test. Type of data set: functional, organism-based. The arrangement: dose 10 mg/kg. The essentials: as §1
The test system of data set [12] is Mus musculus. The experiment in a line: Antidepressant activity in po dosed ICR mouse assessed as immobility rate after 60 mins by tail suspension test. The data set is classed as functional, organism-based. In outline: as §1

Molecules are shown by their SMILES. pIC50: −log10 of the molar value. Calls of active or inactive are those of the source. The rule behind the calls is not given here.

By inhibition is commonly meant the drop in the measured response relative to a control, in per cent. As a reminder, the pIC50 is the IC50 on a negative log10 scale, so that one unit is a factor of ten. A low value points to a high IC50.

Sodium-dependent serotonin transporter, sequence (P31645 whole entry): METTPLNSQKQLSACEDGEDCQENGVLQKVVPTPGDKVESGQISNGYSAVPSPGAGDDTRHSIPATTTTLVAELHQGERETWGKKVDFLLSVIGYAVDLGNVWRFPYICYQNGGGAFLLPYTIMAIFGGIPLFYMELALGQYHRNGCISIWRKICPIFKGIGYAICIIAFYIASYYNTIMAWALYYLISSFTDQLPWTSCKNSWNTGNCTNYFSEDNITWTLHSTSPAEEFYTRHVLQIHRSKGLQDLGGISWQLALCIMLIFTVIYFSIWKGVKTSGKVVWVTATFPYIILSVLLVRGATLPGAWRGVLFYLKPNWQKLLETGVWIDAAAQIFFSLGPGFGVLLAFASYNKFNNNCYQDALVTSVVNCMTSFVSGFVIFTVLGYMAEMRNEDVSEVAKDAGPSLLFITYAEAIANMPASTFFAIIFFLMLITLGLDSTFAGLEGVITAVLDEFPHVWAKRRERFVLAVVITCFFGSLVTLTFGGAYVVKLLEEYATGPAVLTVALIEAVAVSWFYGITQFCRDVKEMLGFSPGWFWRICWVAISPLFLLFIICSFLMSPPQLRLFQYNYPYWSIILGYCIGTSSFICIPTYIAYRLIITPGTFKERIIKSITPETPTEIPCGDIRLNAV
hERG (KCNH2), sequence (Q12809 whole entry): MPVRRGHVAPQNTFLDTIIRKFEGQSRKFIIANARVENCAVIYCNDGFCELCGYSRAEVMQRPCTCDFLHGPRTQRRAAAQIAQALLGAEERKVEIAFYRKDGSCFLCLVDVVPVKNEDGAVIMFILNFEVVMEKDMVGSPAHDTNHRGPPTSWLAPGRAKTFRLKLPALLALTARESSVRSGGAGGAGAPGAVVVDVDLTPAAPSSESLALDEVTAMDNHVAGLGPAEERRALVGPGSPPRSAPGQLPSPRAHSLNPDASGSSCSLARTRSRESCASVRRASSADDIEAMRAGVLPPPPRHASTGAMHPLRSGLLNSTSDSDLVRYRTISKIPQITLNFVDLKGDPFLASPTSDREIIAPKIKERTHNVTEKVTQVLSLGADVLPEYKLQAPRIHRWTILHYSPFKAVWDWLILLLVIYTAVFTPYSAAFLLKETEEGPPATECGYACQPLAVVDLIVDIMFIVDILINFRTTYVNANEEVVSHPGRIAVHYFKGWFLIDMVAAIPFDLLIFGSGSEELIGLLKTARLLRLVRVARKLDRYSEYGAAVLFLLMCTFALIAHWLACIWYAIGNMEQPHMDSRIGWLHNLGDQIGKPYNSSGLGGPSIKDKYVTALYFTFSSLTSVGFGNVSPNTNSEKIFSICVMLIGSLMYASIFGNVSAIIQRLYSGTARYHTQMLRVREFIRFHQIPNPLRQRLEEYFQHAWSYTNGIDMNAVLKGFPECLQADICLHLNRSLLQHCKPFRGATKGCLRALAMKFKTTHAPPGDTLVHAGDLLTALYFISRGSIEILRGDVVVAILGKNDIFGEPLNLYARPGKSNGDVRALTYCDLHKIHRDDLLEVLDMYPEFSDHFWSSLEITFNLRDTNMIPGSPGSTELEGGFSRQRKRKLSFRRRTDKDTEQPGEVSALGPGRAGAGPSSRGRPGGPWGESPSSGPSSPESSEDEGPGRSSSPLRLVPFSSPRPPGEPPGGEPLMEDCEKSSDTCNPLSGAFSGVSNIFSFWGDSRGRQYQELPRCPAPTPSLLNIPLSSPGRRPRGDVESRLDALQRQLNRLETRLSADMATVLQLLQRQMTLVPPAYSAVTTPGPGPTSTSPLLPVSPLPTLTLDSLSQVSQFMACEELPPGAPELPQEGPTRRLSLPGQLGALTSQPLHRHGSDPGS
CYP2D6, sequence (P10635 whole entry): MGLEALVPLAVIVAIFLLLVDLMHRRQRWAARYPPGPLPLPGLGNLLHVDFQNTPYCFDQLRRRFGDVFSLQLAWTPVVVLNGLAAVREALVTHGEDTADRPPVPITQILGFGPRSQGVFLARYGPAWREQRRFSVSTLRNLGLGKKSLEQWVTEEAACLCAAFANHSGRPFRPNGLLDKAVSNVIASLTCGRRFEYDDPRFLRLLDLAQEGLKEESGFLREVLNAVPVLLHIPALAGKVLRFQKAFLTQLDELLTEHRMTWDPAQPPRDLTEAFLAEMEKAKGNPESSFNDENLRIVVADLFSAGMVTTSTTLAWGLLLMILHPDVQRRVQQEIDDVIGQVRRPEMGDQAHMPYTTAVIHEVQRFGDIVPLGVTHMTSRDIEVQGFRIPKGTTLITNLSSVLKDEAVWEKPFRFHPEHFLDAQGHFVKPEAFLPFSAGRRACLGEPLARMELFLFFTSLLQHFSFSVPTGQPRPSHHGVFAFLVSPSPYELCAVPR
Sodium-dependent dopamine transporter, sequence (Q01959 whole entry): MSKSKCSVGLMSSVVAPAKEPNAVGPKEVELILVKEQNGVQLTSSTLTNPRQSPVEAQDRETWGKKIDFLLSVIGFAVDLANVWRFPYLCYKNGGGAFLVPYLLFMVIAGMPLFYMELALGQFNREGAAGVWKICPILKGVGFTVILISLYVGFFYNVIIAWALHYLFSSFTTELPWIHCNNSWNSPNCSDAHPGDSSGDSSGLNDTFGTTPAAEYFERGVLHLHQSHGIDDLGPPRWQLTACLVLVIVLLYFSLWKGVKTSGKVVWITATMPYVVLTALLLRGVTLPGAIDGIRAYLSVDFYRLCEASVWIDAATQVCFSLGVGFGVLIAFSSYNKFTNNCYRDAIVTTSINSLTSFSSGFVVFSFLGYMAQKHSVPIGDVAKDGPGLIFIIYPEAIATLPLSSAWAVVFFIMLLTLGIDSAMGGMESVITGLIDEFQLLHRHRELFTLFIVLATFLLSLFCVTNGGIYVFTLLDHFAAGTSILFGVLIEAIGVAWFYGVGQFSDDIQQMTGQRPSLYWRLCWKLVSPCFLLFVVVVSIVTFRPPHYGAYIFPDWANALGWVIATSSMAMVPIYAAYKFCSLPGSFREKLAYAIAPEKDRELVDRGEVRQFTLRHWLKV
Sodium-dependent noradrenaline transporter, sequence (P23975 whole entry): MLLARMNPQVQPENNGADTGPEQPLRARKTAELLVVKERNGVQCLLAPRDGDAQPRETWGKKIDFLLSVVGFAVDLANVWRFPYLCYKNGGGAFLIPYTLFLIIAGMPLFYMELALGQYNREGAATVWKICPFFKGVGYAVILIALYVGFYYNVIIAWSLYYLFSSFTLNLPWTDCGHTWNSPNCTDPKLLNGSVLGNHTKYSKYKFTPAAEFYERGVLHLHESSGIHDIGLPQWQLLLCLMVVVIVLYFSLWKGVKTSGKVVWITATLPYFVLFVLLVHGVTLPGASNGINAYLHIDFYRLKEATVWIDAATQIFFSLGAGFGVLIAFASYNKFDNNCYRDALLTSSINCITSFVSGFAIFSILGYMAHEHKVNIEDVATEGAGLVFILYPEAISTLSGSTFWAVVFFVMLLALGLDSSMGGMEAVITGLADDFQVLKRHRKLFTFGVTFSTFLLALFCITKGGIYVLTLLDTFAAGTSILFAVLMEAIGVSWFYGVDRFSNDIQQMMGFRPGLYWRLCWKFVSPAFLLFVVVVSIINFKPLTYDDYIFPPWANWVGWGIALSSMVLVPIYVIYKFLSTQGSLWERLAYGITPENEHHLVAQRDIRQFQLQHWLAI

In the case of `CCOCC(c1ccc(Cl)c(Cl)c1)C1CCNCC1.Cl` (racemic), in the data set on Mus musculus [1], the minimal effective dose came to 3 mg/kg. On hERG (KCNH2), the inhibition at 10 µM was 89%. Also, at CYP2D6, the inhibition at 20 min, 10 µM is 44%. Further, the figures for the pIC50 in data set [2], in data set [3] and in data set [4] were 6.77, 7.55 and 7.80, respectively.

As for `COC(=O)C(c1ccc(Cl)c(Cl)c1)C1CCNCC1` (racemic), the inhibition at 10 µM against hERG (KCNH2) was found to be 56%. Besides, the inhibition at 20 min, 10 µM at CYP2D6 was 13%. For the same compound, the pIC50 in data set [2] was 6.66; in data set [3] it was 7.74; in data set [4], 8.28.

`COCC(c1ccc2ccccc2c1)C1CCNCC1` (racemic): the inhibition at 10 µM against hERG (KCNH2) was 38%. Also, the inhibition at 20 min, 10 µM at CYP2D6 amounted to 22%. Also, the pIC50 in data set [2] is 5.96; in data set [3] it was 7.44; in [4], 8.68.

With `CSCC(c1ccc(Cl)c(Cl)c1)C1CCNCC1.Cl` (racemic), in the data set on Mus musculus [1], the minimal effective dose came out at 30 mg/kg. Besides, the inhibition at 10 µM against hERG (KCNH2) came to 73%. The inhibition at 20 min, 10 µM at CYP2D6 amounted to 32%. The pIC50 in data set [2] is 7.10; in data set [3], 8.03; in data set [4] it was 8.04.

`CC(c1ccc(Cl)c(Cl)c1)C1CCNCC1.Cl` (racemic): the minimal effective dose with Mus musculus [1] worked out at 3 mg/kg. For the same compound, the inhibition at 10 µM against hERG (KCNH2) was 72%. Also, the inhibition at 20 min, 10 µM at CYP2D6 worked out at 27%. Moreover, the pIC50 in data set [2] is 6.80; in data set [3], 7.60; in data set [4], 7.92.

As to `COCC(c1cccc(Cl)c1)C1CCNCC1` (racemic), the inhibition at 10 µM on hERG (KCNH2) was determined as 23%. Also, the inhibition at 20 min, 10 µM at CYP2D6 stood at 2%. Moreover, the pIC50 in data set [2] is 5.59; in data set [3], 7.01; in [4], 6.74.

With `CS(=O)(=O)CC(c1ccc(Cl)c(Cl)c1)C1CCNCC1` (racemic), the inhibition at 10 µM at hERG (KCNH2) was determined as 9%. Further, at CYP2D6, the inhibition at 20 min, 10 µM stood at 3.9%. Also, the figures for the pIC50 in data set [2], in [3] and in data set [4] were 5.66, 6.70 and 6.47, respectively.

Turning to `COCC(c1ccc(F)c(Cl)c1)C1CCNCC1` (racemic), the inhibition at 10 µM against hERG (KCNH2) was found to be 24%. Besides, on CYP2D6, the inhibition at 20 min, 10 µM is -18%. The figures for the pIC50 in data set [2], in [3] and in [4] were 6.24, 7.15 and 7.49, respectively.

Turning to `CCSCC(c1ccc(Cl)c(Cl)c1)C1CCNCC1` (racemic), at hERG (KCNH2), the inhibition at 10 µM came out at 94%. In addition, on CYP2D6, the inhibition at 20 min, 10 µM stood at 55%. Also, the values for the pIC50 in data set [2], in [3] and in data set [4] were 7.14, 8.06 and 8.04, respectively.

On to `COC[C@@H](c1ccc(Cl)c(Cl)c1)C1CCNCC1.Cl`, for which the minimal effective dose in the data set on Mus musculus [1] came to 10 mg/kg. The inhibition at 10 µM at hERG (KCNH2) stood at 46%. The inhibition at 20 min, 10 µM on CYP2D6 worked out at 13%. The pIC50 in data set [2] was 6.33; in [3] it was 7.68; in [4] it was 8.24.

Regarding `COCC(c1ccc(Cl)c(Cl)c1)C1CCNCC1.Cl` (racemic), the minimal effective dose in the data set on Mus musculus [1] came out at 3 mg/kg. In addition, on hERG (KCNH2), the inhibition at 10 µM came to 42%. Besides, the inhibition at 20 min, 10 µM at CYP2D6 stood at 5.7%. The results for the pIC50 in data set [2], in [3] and in [4] were 6.72, 7.85 and 7.96, respectively.

Regarding `COCC(c1ccc(Cl)cc1)C1CCNCC1` (racemic), the inhibition at 10 µM at hERG (KCNH2) turned out to be 22%. Further, the inhibition at 20 min, 10 µM on CYP2D6 is -2.8%. In addition, the pIC50 in [2] is 5.77; in [3] it was 6.89; in data set [4] it was 6.92.

As to `CCC(=O)C(c1ccc(Cl)c(Cl)c1)C1CCNCC1` (racemic), on hERG (KCNH2), the inhibition at 10 µM stood at 51%. Besides, the inhibition at 20 min, 10 µM at CYP2D6 worked out at 6.1%. Also, the pIC50 is 7.00 in data set [2], 7.55 in [3] and 7.74 in data set [4].

For the compound `CCOC(=O)C(c1ccc(Cl)c(Cl)c1)C1CCNCC1` (racemic), at hERG (KCNH2), the inhibition at 10 µM turned out to be 110%. Besides, the inhibition at 20 min, 10 µM on CYP2D6 amounted to 38%. The pIC50 was 7.01 in [2], 7.92 in [3] and 8.03 in [4].

Turning to `COC[C@H](c1ccc(Cl)c(Cl)c1)C1CCNCC1.Cl`, the Activity in the data set with Mus musculus [5] is 270%; in the data set with Mus musculus [6] it was 400%; with Mus musculus [7], 180%; with Mus musculus [8], “Dose-dependent effect”; in the data set on Mus musculus [9], “Dose-dependent effect”; in the data set on Mus musculus [10] it was “Dose-dependent effect”. For the same compound, the Activity result with Mus musculus [12] was “Dose-dependent effect”. Moreover, in the data set on Mus musculus [11], the outcome was Active. The minimal effective dose in the data set with Mus musculus [1] came out at 10 mg/kg. The inhibition at 10 µM against hERG (KCNH2) was found to be 48%. For the same compound, the inhibition at 20 min, 10 µM at CYP2D6 came out at 14%. Further, the pIC50 in [2] was 6.74; in data set [3], 7.82; in [4] it was 6.89.

As to `CCCC(=O)C(c1ccc(Cl)c(Cl)c1)C1CCNCC1` (racemic), the inhibition at 10 µM at hERG (KCNH2) was found to be 72%. Moreover, the inhibition at 20 min, 10 µM at CYP2D6 stood at 20%. In addition, the pIC50 is 7.59 in data set [2], 7.66 in [3] and 7.43 in data set [4].

Turning to `CC(=O)C(c1ccc(Cl)c(Cl)c1)C1CCNCC1.Cl` (racemic), the minimal effective dose in the data set with Mus musculus [1] was 30 mg/kg. For the same compound, the inhibition at 10 µM at hERG (KCNH2) was 40%. Besides, the inhibition at 20 min, 10 µM on CYP2D6 came out at 11%. In addition, the pIC50 in data set [2] was 6.74; in data set [3] it was 7.36; in [4] it was 7.68.

On to `OCC(c1ccc(Cl)c(Cl)c1)C1CCNCC1` (racemic), for which, at hERG (KCNH2), the inhibition at 10 µM came to 12%. Further, at CYP2D6, the inhibition at 20 min, 10 µM is -1.5%. Further, the pIC50 in [2] was 5.62; in data set [3], 6.96; in data set [4], 7.10.
